ChEMBL document CHEMBL4251712, “Mbandakamine-Type Naphthylisoquinoline Dimers and Related Alkaloids from the Central African Liana Ancistrocladus ealaensis with Antiparasitic and Antileukemic Activities” (J Nat Prod, 2018)
Activity calls are given as the source filed them. The rule behind the calls is not given here.

What was measured:
Trypanosoma cruzi = assay: […] activity against Trypanosoma cruzi Tulahuen C4 infected in rat L6 cells after 96 hrs by CPRG/Nonidet reagent based photometric analysis; type: functional, organism-based; settings: for IC50: Tulahuen C4, L6, 96 h
Summary of the method: (§1)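 IC50 values are means of two independent assays, individual values differing by less than a factor of 2.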

Plasmodium falciparum [1] = assay: Antiplasmodial activity against chloroquine-sensitive Plasmodium falciparum NF54 assessed as reduction in [3H]-hypoxanthine incorporation pretreated for 48 hrs followed by [3H]-hypoxanthine addition measured after 24 hrs by liquid scintillation counting method; type: functional, organism-based
CCRF-CEM [2] = assay: Antileukemic activity against human CCRF-CEM cells after 24 to 48 hrs by resazurin dye based fluorescence assay; type: functional, cell-based
Summary of the method: (§2)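 Leukemia cells treated with compounds across 0.001 to 100 μM, doxorubicin as reference drug; viability read by resazurin assay. Values are means with standard deviation of three independent experiments, each with six parallel measurements.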

ADR5000 cell line [3] = assay: Antileukemic activity against human CEM/ADR5000 cells after 24 to 48 hrs by resazurin dye based fluorescence assay; type: functional, cell-based; summary of the method: as §2
[4] = Resistance index, ratio of IC50 for human CEM/ADR5000 cells to IC50 for human CCRF-CEM cells; type: functional
Summary of the method: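 Degree of resistance calculated as IC50 for CEM/ADR5000 divided by IC50 for CCRF-CEM; IC50s from resazurin viability assay after treatment at 0.001 to 100 μM, three independent experiments of six parallels each.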

Plasmodium falciparum [5] = assay: Antiplasmodial activity against Plasmodium falciparum NF54; type: functional, organism-based; summary of the method: as §1
Plasmodium falciparum [6] = assay: Antiplasmodial activity against chloroquine and pyrimethamine-resistant Plasmodium falciparum K1 assessed as reduction in [3H]-hypoxanthine incorporation pretreated for 48 hrs followed by [3H]-hypoxanthine addition measured after 24 hrs by liquid scintillation counting method; type: functional, organism-based
Summary of the method: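 IC50 against the K1 strain taken as the mean of two independent assays, with individual values differing by a factor of less than 2.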

[7] = system: Trypanosoma brucei rhodesiense; assay: […] activity against Trypanosoma brucei rhodesiense STIB 900 trypomastigote after 72 hrs by Alamar blue assay; type: functional, organism-based; settings: for IC50: STIB 900, 72 h; summary of the method: as §1
Leishmania donovani = assay: […] activity against Leishmania donovani MHOM-ET-67/L82 axenic amastigotes after 72 hrs by Alamar blue assay; type: functional, organism-based; settings: for IC50: MHOM-ET-67/L82, 72 h; summary of the method: as §1
L6 = assay: Cytotoxicity against rat L6 cells after 72 hrs by Alamar blue assay; type: cell-based; settings: L6, 72 h; summary of the method: as §1
[8] = Selectivity index, ratio of IC50 for rat L6 cells to IC50 for chloroquine-sensitive Plasmodium falciparum NF54; type: toxicity; settings: read-out: Ratio IC50
Summary of the method: (§3)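 Selectivity index is the L6-cell IC50 divided by the P. falciparum IC50 for the matching strain (K1 or NF54). Each IC50 is the mean of two independent assays, with individual values differing by a factor of less than 2.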

[9] = Selectivity index, ratio of IC50 for rat L6 cells to IC50 for chloroquine and pyrimethamine-resistant Plasmodium falciparum K1; type: toxicity; settings: read-out: Ratio IC50; summary of the method: as §3
CCRF-CEM [10] = assay: Antileukemic activity against human CCRF-CEM cells assessed as reduction in cell viability at 0.001 to 100 uM after 24 to 48 hrs by resazurin dye based fluorescence assay relative to control
ADR5000 cell line [11] = assay: Antileukemic activity against human CEM/ADR5000 cells assessed as reduction in cell viability at 0.001 to 100 uM after 24 to 48 hrs by resazurin dye based fluorescence assay relative to control

Row | SMILES | IC50 (Trypanosoma cruzi) [µM] | IC50 (Plasmodium falciparum [1]) [µM] | IC50 (Plasmodium falciparum [6]) [µM] | IC50 [7] [µM] | IC50 (Leishmania donovani) [µM] | IC50 (L6) [µM] | selectivity ratio [8] | selectivity ratio [9] | Activity (Plasmodium falciparum [1]) | Activity (Plasmodium falciparum [6]) | Activity (Trypanosoma cruzi) | Activity [7] | Activity (Leishmania donovani) | also measured
1 | O=C(Cn1ccnc1[N+](=O)[O-])NCc1ccccc1 [BENZNIDAZOLE] | 3.56 |  |  |  |  |  |  |  |  |  |  |  |  | 
2 | COc1cc(O)c(-c2cc(-c3c(C)cc(O)c4c(OC)ccc(-c5c(O)cc(OC)c6c5C[C@@H](C)N[C@@H]6C)c34)c(O)c3c(OC)cc(C)cc23)c2c1[C@@H](C)N[C@H](C)C2 |  | 0.13 |  |  |  |  |  |  |  |  |  |  |  | IC50 (CCRF-CEM [2]): 7.4 µM; IC50 (ADR5000 cell line [3]): 23.9 µM; Ratio IC50 [4]: 3.2
3 | COc1cc(C)cc2c(-c3c(O)cc(O)c4c3C[C@@H](C)N[C@@H]4C)ccc(O)c12 [KORUPENSAMINE A] |  |  |  |  |  |  |  |  |  |  |  |  |  | IC50 (Plasmodium falciparum [5]): 0.82 µM
4 | COc1cc(O)c(-c2ccc(OC)c3c(O)cc(C)c(-c4cc(-c5c(O)cc(OC)c6c5C[C@@H](C)N[C@H]6C)c5cc(C)cc(OC)c5c4O)c23)c2c1C(C)=N[C@H](C)C2 |  | 0.337 | 0.126 | 4.1 | > 100 | 8.87 | 26.3 | 70.4 |  |  |  |  |  | IC50 (CCRF-CEM [2]): 2.96 µM; IC50 (ADR5000 cell line [3]): 19 µM; Ratio IC50 [4]: 6.4
5 | COc1cc(O)c2c(c1)C[C@H](C)N=C2C |  |  |  |  |  |  |  |  | inactive | inactive | inactive | inactive | inactive | 
6 | COc1cc(OC)c(-c2ccc(O)c3c(OC)cc(C)cc23)c2c1C(C)=N[C@@H](C)C2 | 43.4 | 2.69 | 1.06 | 1.46 | 13.4 | 101 | 37.5 | 95.3 |  |  |  |  |  | Activity (CCRF-CEM [10]): <20%; Activity (ADR5000 cell line [11]): <20%
7 | COc1cc(OC)c2c(c1-c1ccc(O)c3c(OC)cc(C)cc13)C[C@H](C)N[C@H]2C [ANCISTROEALAINE B] | 32.5 | 1.74 | 0.76 | 3.85 | 37.9 | 77.8 | 44.7 | 102 |  |  |  |  |  | 
8 | COc1cc(O)c(-c2cc(-c3c(C)cc(O)c4c(OC)ccc(-c5c(O)cc(OC)c6c5C[C@@H](C)N[C@@H]6C)c34)c(O)c3c(OC)cc(C)cc23)c2c1[C@H](C)N[C@H](C)C2 | 41.8 | 0.047 | 0.064 | 1.8 | > 100 | 15.9 | 339 | 249 |  |  |  |  |  | IC50 (CCRF-CEM [2]): 1.5 µM; IC50 (ADR5000 cell line [3]): 27.7 µM; Ratio IC50 [4]: 18.5
9 | COc1cc(O)cc2c1C(C)=N[C@@H](C)C2 |  |  |  |  |  |  |  |  | inactive | inactive | inactive | inactive | inactive | 
10 | COc1cc([C@@H]2c3cc4c(cc3[C@H](O)[C@H]3COC(=O)[C@H]23)OCO4)cc(OC)c1OC [PODOFILOX] |  |  |  |  |  | 0.041 |  |  |  |  |  |  |  | 
11 | COc1cc(O)c2c(c1)C[C@H](C)N[C@H]2C |  |  |  |  |  |  |  |  | inactive | inactive | inactive | inactive | inactive | 
12 | COc1cc(C)cc2c(-c3c(O)cc(O)c4c3C[C@@H](C)N[C@H]4C)ccc(O)c12 | 237 | 9.94 | 12.9 | 15.3 | 26.4 | 79.1 | 7.95 | 6.13 |  |  |  |  |  | 
13 | COc1cc(O)c2c(c1)C[C@H](C)N[C@@H]2C |  |  |  |  |  |  |  |  | inactive | inactive | inactive | inactive | inactive | 
